According to ChEMBL document CHEMBL1144251, “IKCa-channel blockers. Part 2: discovery of cyclohexadienes” (Bioorg Med Chem Lett, 2005):

Test: Inhibitory concentration against rat Calcium-activated potassium channel (IKca)
Summary of the method: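 IC50 taken as the mean of at least two separate experiments, each run in triplicate.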

IC50 [nM]	Compound
400	CNC1=C(C(=O)OC)C(c2cccc(Cl)c2Cl)C2=C(COC2=O)C1 (stereo not given)
1.5	COC(=O)C1=C(C)CC(C)=C(C(=O)OC)C1c1ccc(Cl)c(C(F)(F)F)c1
8	COC(=O)C1=C(C)CC2=C(C(=O)OC2)C1c1ccc(Cl)c(C(F)(F)F)c1 (stereo not given)
25	CNC1=C(C(=O)OC)C(c2cccc([N+](=O)[O-])c2)C(C(=O)OC)=C(C)C1 (stereo not given)
200	CNC1=C(C(=O)OC)C(c2ccc(C(F)(F)F)cc2)C(C(=O)OC)=C(C)C1 (stereo not given)
> 1000	COC(=O)C1=C(C)CC(C)=C(C(=O)OC)C1c1cccnc1
20	CNC1=C(C(=O)OC)C(c2ccc([N+](=O)[O-])cc2)C(C(=O)OC)=C(C)C1 (stereo not given)
200	CCO/C(O)=C1/C(=O)CC2=C(C(=O)OC2)C1c1ccccc1Cl (stereo not given)
> 1000	COC(=O)C1=C(C)CC(C)=C(C(=O)O)C1c1ccc(Cl)c(C(F)(F)F)c1 (stereo not given)
100	COC(=O)C1=C(C)CC(C)=C(C(=O)OC)C1c1cc(Cl)cc(Cl)c1
> 1000	COC(=O)C1=C(C)CC(C)=C(C(=O)OC)C1C1CCCCC1
30	COC(=O)C1=C(C)CC(C)=C(C(N)=O)C1c1ccc(Cl)c(C(F)(F)F)c1 (stereo not given)
> 1000	COC(=O)C1=C(C)CC(C)=C(C(=O)OC(C)(C)C)C1c1ccc(Cl)c(C(F)(F)F)c1 (stereo not given)
40	CCO/C(O)=C1/C(=O)CC2=C(C(=O)OC2)C1c1ccc(Cl)c(C(F)(F)F)c1 (stereo not given)
200	CNC1=C(C(=O)OC)C(c2cccc([N+](=O)[O-])c2)C2=C(COC2=O)C1 (stereo not given)
